Test results as given in ChEMBL document CHEMBL1833859, “Discovery of novel imidazo[1,2-a]pyrazin-8-amines as Brk/PTK6 inhibitors” (Bioorg Med Chem Lett, 2011).

What was measured:
[1] = Cmax in mouse at 30 mg/kg, po; type: ADME, organism-based; set-up: dose 30 mg/kg, route oral; conditions: in vivo
Outline: (§1)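 Mouse pharmacokinetics, 15 animals per dose group, dosed intraperitoneally at 30 mg/kg or orally at 10, 30 or 100 mg/kg. Plasma levels were followed from 0 to 6 h.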

[2] = Cmax in mouse at 100 mg/kg, po; type: ADME, organism-based; set-up: dose 100 mg/kg, route oral; conditions: in vivo; outline: as §1
[3] = Tmax in mouse at 30 mg/kg, ip; type: ADME, organism-based; set-up: dose 30 mg/kg, route intraperitoneal; conditions: in vivo; outline: as §1
[4] = Tmax in mouse at 10 mg/kg, po; type: ADME, organism-based; set-up: dose 10 mg/kg, route oral; conditions: in vivo; outline: as §1
[5] = Tmax in mouse at 30 mg/kg, po; type: ADME, organism-based; set-up: dose 30 mg/kg, route oral; conditions: in vivo; outline: as §1
[6] = Tmax in mouse at 100 mg/kg, po; type: ADME, organism-based; set-up: dose 100 mg/kg, route oral; conditions: in vivo; outline: as §1
[7] = Inhibition of CYP; type: ADME
[8] = target: Aurora kinase B (Homo sapiens, UniProt Q96GD4); experiment: Inhibition of AurB
Chain of Aurora kinase B (Q96GD4 whole entry): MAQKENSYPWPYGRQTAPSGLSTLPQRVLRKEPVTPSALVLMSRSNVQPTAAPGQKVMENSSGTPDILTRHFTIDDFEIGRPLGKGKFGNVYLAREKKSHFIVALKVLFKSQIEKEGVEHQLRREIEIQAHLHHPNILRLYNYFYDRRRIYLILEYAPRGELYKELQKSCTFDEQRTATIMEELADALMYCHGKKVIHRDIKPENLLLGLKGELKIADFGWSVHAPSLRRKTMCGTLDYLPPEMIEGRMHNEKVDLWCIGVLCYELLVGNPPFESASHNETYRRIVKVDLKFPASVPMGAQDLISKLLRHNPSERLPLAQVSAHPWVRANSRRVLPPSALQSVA

[9] = target: Tyrosine-protein kinase Lck (Homo sapiens, UniProt P06239); experiment: Inhibition of LCK
Chain of Tyrosine-protein kinase Lck (P06239 whole entry): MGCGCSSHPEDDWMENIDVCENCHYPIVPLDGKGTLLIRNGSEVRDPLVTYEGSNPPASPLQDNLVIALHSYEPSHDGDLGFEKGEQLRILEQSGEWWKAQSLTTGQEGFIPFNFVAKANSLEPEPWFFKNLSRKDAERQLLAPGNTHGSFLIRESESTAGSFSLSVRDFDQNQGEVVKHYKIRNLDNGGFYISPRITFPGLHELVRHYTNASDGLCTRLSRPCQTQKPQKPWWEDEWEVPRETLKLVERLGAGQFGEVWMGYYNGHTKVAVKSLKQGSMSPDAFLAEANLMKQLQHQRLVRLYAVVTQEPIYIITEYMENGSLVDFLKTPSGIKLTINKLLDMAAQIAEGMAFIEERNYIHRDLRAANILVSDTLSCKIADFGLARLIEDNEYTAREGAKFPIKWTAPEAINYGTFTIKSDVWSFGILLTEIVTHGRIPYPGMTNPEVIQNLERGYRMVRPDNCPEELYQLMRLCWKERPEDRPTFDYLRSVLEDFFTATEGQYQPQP

[10] = Intrinsic clearance in human Hepatocytes assessed as per million cells; type: ADME, cell-based, Liver, Hepatocyte
[11] = Intrinsic clearance in rat Hepatocytes assessed as per million cells; type: ADME, cell-based, Liver, Hepatocyte
[12] = AUC (0 to 6 hrs) in mouse at 30 mg/kg, ip; type: ADME, organism-based; set-up: time < 6 hr, dose 30 mg/kg, route intraperitoneal; conditions: plasma; outline: as §1
[13] = AUC (0 to 6 hrs) in mouse at 10 mg/kg, po; type: ADME, organism-based; set-up: time < 6 hr, dose 10 mg/kg, route oral; conditions: plasma; outline: as §1
[14] = AUC (0 to 6 hrs) in mouse at 30 mg/kg, po; type: ADME, organism-based; set-up: time < 6 hr, dose 30 mg/kg, route oral; conditions: plasma; outline: as §1
[15] = AUC (0 to 6 hrs) in mouse at 100 mg/kg, po; type: ADME, organism-based; set-up: time < 6 hr, dose 100 mg/kg, route oral; conditions: plasma; outline: as §1
[16] = Cmax in mouse at 30 mg/kg, ip; type: ADME, organism-based; set-up: dose 30 mg/kg, route intraperitoneal; conditions: in vivo; outline: as §1
[17] = Cmax in mouse at 10 mg/kg, po; type: ADME, organism-based; set-up: dose 10 mg/kg, route oral; conditions: in vivo; outline: as §1

Work on `Cc1cn2c(-c3cn[nH]c3)cnc2c(Nc2ccc(C(=O)N3CCNCC3)cc2F)n1` yielded a Cmax [1] of 420 nM, a Cmax [2] of 1600 nM and a Tmax [3] of 0.5 h. For the same molecule, the Tmax [4] was 6 h, the Tmax [5] was 2 h and the Tmax [6] was 4 h. For the same molecule, the IC50 [7] was greater than 20 µM, the IC50 [8] was greater than 20 µM and the IC50 [9] was greater than 20 µM. It also gave a hepatocyte CLint [10] of 2 µL/min/1e6 cells, a hepatocyte CLint [11] of 5.3 µL/min/1e6 cells and an AUC(0-t) at 6 h [12] of 17.1 µM·h. For the same molecule, the AUC(0-t) at 6 h [13] was 0.1 µM·h, the AUC(0-t) at 6 h [14] was 1.4 µM·h and the AUC(0-t) at 6 h [15] was 8.1 µM·h. It also gave a Cmax [16] of 17900 nM and a Cmax [17] of 40 nM.
